Assay results from ChEMBL document CHEMBL4765325, “Discovery of dihydropyrrolidones as novel inhibitors against influenza A virus” (Eur J Med Chem, 2020).

Columns and labels:
Influenza A virus = experiment: Antiviral activity against Influenza A virus (A/Puerto Rico/8/34(H1N1)) harboring NA H274Y mutant infected in dog MDCK cells assessed as reduction in virus-induced cytopathogenicity incubated for 48 hrs by microscopic analysis; format: functional, organism-based, A/Puerto Rico/8/1934(H1N1)
How it was run: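 MDCK cells were infected with each IAV strain at 100TCID₅₀ for 1 h, then washed twice with PBS. They were cultured 48 h in DMEM with two-fold serial compound dilutions and 1 mg/ml TPCK. Antiviral activity was read by an MTT-based method, giving IC₅₀ from triplicate wells as mean SD.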

[1] = Selectivity index, ratio of CC50 for dog MDCK cells to IC50 for antiviral activity against Influenza A virus (A/Puerto Rico/8/34(H1N1)) harboring NA H274Y mutant; format: toxicity; conditions: read-out: Ratio CC50/IC50
How it was run: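 SI = CC50/IC50, both from MTT read-outs in MDCK cells in triplicate. Cytotoxicity: 2 × 10⁴ cells/well, overnight at 37 °C with 5% CO2, then compound at 1.56–400 µM for 48 h, MTT 4 h, DMSO, A570. Antiviral: cells infected 1 h, washed, then cultured 48 h in DMEM with TPCK and two-fold serial compound dilutions.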

CCOC(=O)C1=C(Nc2ccc(C(F)(F)F)cc2)C(=O)N(c2ccc(C(F)(F)F)cc2)C1c1ccccc1 (configuration not stated)
IC50 (Influenza A virus): 6.48 µM | selectivity ratio [1]: > 61.6
